Where “and” joins values, the source holds several entries; their conditions need not be identical. Equal entries are not always repeated.
Key:
[1] = partition coefficient with the use of 1-octanol / water solvent system; assay type: physicochemical
Method in brief: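 4 mL of 10 mM aqueous compound was stirred vigorously with 2 mL 1-octanol for 5 min at 25 °C. The aqueous layer was analysed by ³¹P NMR, and signal intensity (peak height × width at half-height) gave concentrations in each phase. P = [octanol]/[water].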

Mus musculus [2] = test: Percentage increase in life span when the compound was administered intraperitoneally at dose of 20 mg/Kg in P388 leukemia in CDF1 mice was determined; assay type: functional; details: P388, ip
Method in brief: (§1)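 CD2F1 male mice, 19–22 g, in groups of six, inoculated ip with 10⁶ P388 cells on day 0. Dosed ip once daily for 9 days from day 1, in saline, or for linear polyethers in aqueous 2% Tween 80. Deaths and survivors were recorded to 30 days, some to 60. T/C is mean survival, treated vs tumour-bearing control. %ILS = [(T−C)/C]×100. Average day-5 weight change was taken as toxicity.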

Mus musculus [3] = test: Percentage increase in life span when the compound was administered intraperitoneally at dose of 60 mg/Kg in P388 leukemia in CDF1 mice was determined; assay type: functional; details: P388, ip; method in brief: as §1
Mus musculus [4] = test: Anticancer activity against P388 leukemia in CD2F1 male mice by 60 mg/kg/day.; assay type: functional; method in brief: as §1
Mus musculus [5] = test: Anticancer activity against P388 leukemia in CD2F1 male mice expressed as Average % weight change on day 5 as a measure of toxicity was reported at a dose of 60 mg/kg/day.; assay type: functional; method in brief: as §1
Mus musculus [6] = test: Compound was evaluated for the anticancer activity against P388 leukemia in CD2F1 male mice at a dose of 60 mg/kg/after 30 days; 0/6; assay type: functional; method in brief: as §1
Mus musculus [7] = test: Compound was evaluated for the anticancer activity against P388 leukemia in CD2F1 male mice at a dose of 20 mg/kg/after 30 days; 0/6; assay type: functional
Mus musculus [8] = test: Anticancer activity against P388 leukemia in CD2F1 male mice expressed as Average % weight change on day 5 as a measure of toxicity was reported at a dose of 20 mg/kg/day.; assay type: functional; method in brief: as §1
Mus musculus [9] = test: Percentage increase in life span when the compound was administered intraperitoneally at dose of 10 mg/Kg in P388 leukemia in CDF1 mice was determined; assay type: functional; details: P388, ip; method in brief: as §1
Mus musculus [10] = test: Percentage increase in life span when the compound was administered intraperitoneally at dose of 125 mg/Kg in P388 leukemia in CDF1 mice was determined; assay type: functional; details: P388, ip; method in brief: as §1
Mus musculus [11] = test: Percentage increase in life span when the compound was administered intraperitoneally at dose of 30 mg/Kg in P388 leukemia in CDF1 mice was determined; assay type: functional; details: P388, ip; method in brief: as §1
Mus musculus [12] = test: Percentage increase in life span when the compound was administered intraperitoneally at dose of 40 mg/Kg in P388 leukemia in CDF1 mice was determined; assay type: functional; details: P388, ip; method in brief: as §1
Mus musculus [13] = test: Percentage increase in life span when the compound was administered intraperitoneally at dose of 5 mg/Kg in P388 leukemia in CDF1 mice was determined; assay type: functional; details: P388, ip; method in brief: as §1
Mus musculus [14] = test: Percentage increase in life span when the compound was administered intraperitoneally at dose of 90 mg/Kg in P388 leukemia in CDF1 mice was determined; assay type: functional; details: P388, ip; method in brief: as §1
Mus musculus [15] = test: Compound was evaluated for the anticancer activity against P388 leukemia in CD2F1 male mice at a dose of 10 mg/kg/day.; assay type: functional; method in brief: as §1
Mus musculus [16] = test: Anticancer activity against P388 leukemia in CD2F1 male mice by 20 mg/kg/day.; assay type: functional; method in brief: as §1
Mus musculus [17] = test: Compound was evaluated for the anticancer activity against P388 leukemia in CD2F1 male mice at a dose of 30 mg/kg/day.; assay type: functional; method in brief: as §1
Mus musculus [18] = test: Compound was evaluated for the anticancer activity against P388 leukemia in CD2F1 male mice at a dose of 40 mg/kg/day.; assay type: functional; details: at 40 mg/kg/day
Mus musculus [19] = test: Compound was evaluated for the anticancer activity against P388 leukemia in CD2F1 male mice at a dose of 90 mg/kg/day.; assay type: functional; method in brief: as §1
Mus musculus [20] = test: Compound was evaluated for the anticancer activity against P388 leukemia in CD2F1 male mice at a dose of 90 mg/kg/after 60 days; 5/6; assay type: functional; method in brief: as §1
Mus musculus [21] = test: Compound was evaluated for the anticancer activity against P388 leukemia in CD2F1 male mice at a dose of 30 mg/kg/after 30 days; 0/6; assay type: functional; method in brief: as §1
Mus musculus [22] = test: Compound was evaluated for the anticancer activity against P388 leukemia in CD2F1 male mice at a dose of 40 mg/kg/after 30 days; 0/6; assay type: functional
Mus musculus [23] = test: Compound was evaluated for the anticancer activity against P388 leukemia in CD2F1 male mice at a dose of 60 mg/kg/after 30 days; 3/6; assay type: functional; method in brief: as §1
Mus musculus [24] = test: Compound was evaluated for the anticancer activity against P388 leukemia in CD2F1 male mice at a dose of 60 mg/kg/after 60 days; 1/6; assay type: functional; method in brief: as §1
Mus musculus [25] = test: Compound was evaluated for the anticancer activity against P388 leukemia in CD2F1 male mice at a dose of 90 mg/kg/after 30 days; 6/6; assay type: functional; method in brief: as §1
Mus musculus [26] = test: Anticancer activity against P388 leukemia in CD2F1 male mice expressed as Average % weight change on day 5 as a measure of toxicity was reported at a dose of 30 mg/kg/day.; assay type: functional; method in brief: as §1
Mus musculus [27] = test: Anticancer activity against P388 leukemia in CD2F1 male mice expressed as Average % weight change on day 5 as a measure of toxicity was reported at a dose of 40 mg/kg/day.; assay type: functional; method in brief: as §1
Mus musculus [28] = test: Anticancer activity against P388 leukemia in CD2F1 male mice expressed as Average % weight change on day 5 as a measure of toxicity was reported at a dose of 90 mg/kg/day.; assay type: functional; method in brief: as §1
Mus musculus [29] = test: Compound was evaluated for the anticancer activity against P388 leukemia in CD2F1 male mice at a dose of 10 mg/kg/after 30 days; 0/6; assay type: functional; method in brief: as §1
Mus musculus [30] = test: Compound was evaluated for the anticancer activity against P388 leukemia in CD2F1 male mice at a dose of 125 mg/kg/after 30 days; 0/6; assay type: functional; method in brief: as §1
Mus musculus [31] = test: Anticancer activity against P388 leukemia in CD2F1 male mice expressed as Average % weight change on day 5 as a measure of toxicity was reported at a dose of 10 mg/kg/day.; assay type: functional; method in brief: as §1
Mus musculus [32] = test: Anticancer activity against P388 leukemia in CD2F1 male mice expressed as Average % weight change on day 5 as a measure of toxicity was reported at a dose of 125 mg/kg/day.; assay type: functional; method in brief: as §1
Mus musculus [33] = test: Anticancer activity against P388 leukemia in CD2F1 male mice expressed as Average % weight change on day 5 as a measure of toxicity was reported at a dose of 5 mg/kg/day.; assay type: functional; method in brief: as §1
Mus musculus [34] = test: Compound was evaluated for the anticancer activity against P388 leukemia in CD2F1 male mice at a dose of 6 mg/kg/after 30 days; 0/6
Mus musculus [35] = test: Percentage increase in life span when the compound was administered intraperitoneally at dose of 200 mg/Kg in P388 leukemia in CDF1 mice was determined; assay type: functional; details: P388, ip
Method in brief: (§2)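 Positive-control arm of the NCI P388 protocol in CD2F1 male mice, groups of six, inoculated ip with 10⁶ cells on day 0. A single 200 mg/kg per day dose was given on day 1. Survival was followed to 30 days, with T/C and %ILS from mean survival times and day-5 average weight change as toxicity.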

Mus musculus [36] = test: Compound was evaluated for the anticancer activity against P388 leukemia in CD2F1 male mice at a dose of 200 mg/kg/day.; assay type: functional; method in brief: as §2
Mus musculus [37] = test: Anticancer activity against P388 leukemia in CD2F1 male mice. Number of survivors vs number of treated animals after 30 days were reported at a dose of 200 mg/kg/day; 0/6; assay type: functional; method in brief: as §2
Mus musculus [38] = test: Anticancer activity against P388 leukemia in CD2F1 male mice expressed as Average % weight change on day 5 as a measure of toxicity was reported at a dose of 200 mg/kg/day.; assay type: functional; method in brief: as §2
Mus musculus [39] = test: Percentage increase in life span when the compound was administered intraperitoneally at dose of 6 mg/Kg in P388 leukemia in CDF1 mice was determined; assay type: functional; details: P388, ip; method in brief: as §1
Mus musculus [40] = test: Compound was evaluated for the anticancer activity against P388 leukemia in CD2F1 male mice at a dose of 6 mg/kg/day.; assay type: functional; details: at 6 mg/kg/day
Mus musculus [41] = test: Compound was evaluated for the anticancer activity against P388 leukemia in CD2F1 male mice at a dose of 60 mg/kg/after 60 days; 0/6; assay type: functional; method in brief: as §1
Mus musculus [42] = test: Anticancer activity against P388 leukemia in CD2F1 male mice expressed as Average % weight change on day 5 as a measure of toxicity was reported at a dose of 6 mg/kg/day.; assay type: functional; method in brief: as §1
Mus musculus [43] = test: Compound was evaluated for the anticancer activity against P388 leukemia in CD2F1 male mice at a dose of 5 mg/kg/after 30 days; 1/6; assay type: functional

## S=P(N1CCOCCOCCOCCOCC1)(N1CC1)N1CC1
[1]
  Partition coefficient: 2.6
Mus musculus [2]
  ILS at 20 mg/kg: 24%
Mus musculus [3]
  ILS at 60 mg/kg: 80%
Mus musculus [4]
  T/C: 180% and 80%
Mus musculus [5]
  Weight change: -6.4%
Mus musculus [6]
  Survivors: 0
Mus musculus [7]
  Survivors: 0
Mus musculus [8]
  Weight change: 7.9%

## C1COCCOCCOCCOCCN1
Mus musculus [2]
  ILS at 20 mg/kg: 2%
Mus musculus [3]
  ILS at 60 mg/kg: 0%
Mus musculus [5]
  Weight change: 7.9%
Mus musculus [6]
  Survivors: 0
Mus musculus [7]
  Survivors: 0
Mus musculus [8]
  Weight change: 8.3%

## O=P(N1CCOCCOCCOCCOCC1)(N1CC1)N1CC1
[1]
  Partition coefficient: 1.32
Mus musculus [9]
  ILS at 10 mg/kg: 66%
Mus musculus [10]
  ILS at 125 mg/kg: -13%
Mus musculus [2]
  ILS at 20 mg/kg: 99%
Mus musculus [11]
  ILS at 30 mg/kg: 122%
Mus musculus [12]
  ILS at 40 mg/kg: 137%
Mus musculus [13]
  ILS at 5 mg/kg: 41%
Mus musculus [3]
  ILS at 60 mg/kg: 229%
Mus musculus [14]
  ILS at 90 mg/kg: 287%
Mus musculus [15]
  T/C: 166% and 66%
Mus musculus [16]
  T/C: 199% and 99%
Mus musculus [17]
  T/C: 222% and 122%
Mus musculus [18]
  T/C: 237% and 137%
Mus musculus [4]
  T/C: 329% and 229%
Mus musculus [19]
  T/C: 387% and 287%
Mus musculus [20]
  Survivors: 5
Mus musculus [21]
  Survivors: 0
Mus musculus [22]
  Survivors: 0
Mus musculus [23]
  Survivors: 3
Mus musculus [24]
  Survivors: 1
Mus musculus [25]
  Survivors: 6
Mus musculus [26]
  Weight change: 0%
Mus musculus [27]
  Weight change: -6.8%
Mus musculus [5]
  Weight change: -4.4%
Mus musculus [28]
  Weight change: -1.8%
Mus musculus [29]
  Survivors: 0
Mus musculus [30]
  Survivors: 0
Mus musculus [7]
  Survivors: 0
Mus musculus [31]
  Weight change: 6.2%
Mus musculus [32]
  Weight change: -9%
Mus musculus [8]
  Weight change: -2%
Mus musculus [33]
  Weight change: 3.3%
Mus musculus [34]
  Survivors: 0

## O=c1[nH]cc(F)c(=O)[nH]1 [FLUOROURACIL]
Mus musculus [35]
  ILS at 200 mg/kg: 79%
Mus musculus [36]
  T/C: 179% and 79%
Mus musculus [37]
  Survivors: 0
Mus musculus [38]
  Weight change: -4%

## O=P(N1CC1)(N1CC1)N1CC1 [TEPA]
Mus musculus [39]
  ILS at 6 mg/kg: 136%
Mus musculus [40]
  T/C: 236% and 136%
Mus musculus [41]
  Survivors: 0
Mus musculus [42]
  Weight change: -4%
Mus musculus [43]
  Survivors: 1

## S=P(N1CC1)(N1CC1)N1CC1 [THIOTEPA]
[1]
  Partition coefficient: 2.54
Mus musculus [39]
  ILS at 6 mg/kg: 141%
Mus musculus [40]
  T/C: 241% and 141%
Mus musculus [34]
  Survivors: 0

Source: ChEMBL document CHEMBL1123312, “In the search for new anticancer drugs. 17. Linear and cyclic polyether analogues of N,N:N',N':N'',N''-tri-1,2-ethanediylphosphoric triamide and N,N:N',N':N'',N''-tri-1,2-ethanediylphosphorothioic triamide” (J Med Chem, 1986)
